Test results reported in ChEMBL document CHEMBL5223158, “Identification of 2-Aminoacyl-1,3,4-thiadiazoles as Prostaglandin E2 and Leukotriene Biosynthesis Inhibitors” (ACS Med Chem Lett, 2023).
Activity calls are given as the source filed them. The calls are words filed in the database; no cut-off is given here.

Key:
[1] = molecular target: T1, Polyunsaturated fatty acid 5-lipoxygenase (Homo sapiens, UniProt P09917); assay: Inhibition of human recombinant 5-LO expressed in Escherichia coli BL21 using arachidonic acid as substrate preincubated for 10 mins followed by substrate addition and measured after 10 mins by RP-HPLC analysis
T1 sequence (P09917 whole entry): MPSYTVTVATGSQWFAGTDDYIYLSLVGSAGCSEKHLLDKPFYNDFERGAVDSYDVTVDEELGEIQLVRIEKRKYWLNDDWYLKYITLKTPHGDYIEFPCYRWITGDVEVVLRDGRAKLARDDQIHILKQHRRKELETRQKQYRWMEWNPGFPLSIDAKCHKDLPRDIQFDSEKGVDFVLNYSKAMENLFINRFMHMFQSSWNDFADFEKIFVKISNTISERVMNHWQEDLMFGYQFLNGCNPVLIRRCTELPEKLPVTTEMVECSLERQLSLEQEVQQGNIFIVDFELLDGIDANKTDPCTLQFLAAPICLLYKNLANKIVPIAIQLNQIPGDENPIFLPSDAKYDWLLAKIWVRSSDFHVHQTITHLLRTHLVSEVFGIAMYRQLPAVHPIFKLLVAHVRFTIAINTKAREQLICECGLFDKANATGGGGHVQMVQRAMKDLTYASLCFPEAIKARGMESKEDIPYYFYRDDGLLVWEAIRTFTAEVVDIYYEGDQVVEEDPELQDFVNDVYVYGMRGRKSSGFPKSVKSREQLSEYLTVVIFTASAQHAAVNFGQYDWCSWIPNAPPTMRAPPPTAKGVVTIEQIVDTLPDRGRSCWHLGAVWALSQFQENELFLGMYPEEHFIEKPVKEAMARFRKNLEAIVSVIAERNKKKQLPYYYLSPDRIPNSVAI

Macrophage = assay: Inhibition of 5-LO product formation in Staphylococcus aureus activated human monocyte derived macrophages at 10 uM preincubated for 15 mins followed by Staphylococcus aureus activation for 90 mins by UPLC-MS/MS analysis; format: functional, cell-based; details: time 105.0 min
A549 = assay: Inhibition of PGE2 biosynthesis in IL-1β stimulated human A549 cells incubated for 24 hrs by ELISA; details: dose 5-10 µM
Mus musculus [2] = assay: (§1) Anti-inflammatory activity against CD-1 mouse model of zymosan-induced peritonitis assessed as reduction in leucocyte recruitment in peritoneal cavity at 3 mg/kg, ip pretreated with zymosan for 30 mins followed by compound addition and measured after 4 to 24 hrs by TC10 automated cell counter analysis; format: functional, organism-based; details: time 4-24 hrs
Mus musculus [3] = assay: Anti-inflammatory activity against CD-1 mouse model of zymosan-induced peritonitis assessed as reduction in IL-1beta level at 3 mg/kg, ip pretreated with zymosan for 30 mins followed by compound addition and measured after 4 to 24 hrs by ELISA; format: functional, organism-based; details: time 4-24 hrs
Mus musculus [4] = assay: Anti-inflammatory activity against CD-1 mouse model of zymosan-induced peritonitis assessed as reduction in IL-6 level at 3 mg/kg, ip pretreated with zymosan for 30 mins followed by compound addition and measured after 4 to 24 hrs by ELISA; format: functional, organism-based; details: time 4-24 hrs
Mus musculus [5] = assay: Anti-inflammatory activity against CD-1 mouse model of zymosan-induced peritonitis assessed as reduction in PGE2 level at 3 mg/kg, ip pretreated with zymosan for 30 mins followed by compound addition and measured after 4 to 24 hrs by ELISA; format: functional, organism-based; details: time 4-24 hrs
Mus musculus [6] = assay: Anti-inflammatory activity against CD-1 mouse model of zymosan-induced peritonitis assessed as reduction in IL-10 level at 3 mg/kg, ip pretreated with zymosan for 30 mins followed by compound addition and measured after 24 hrs by ELISA; format: functional, organism-based
J774.A1 [7] = assay: Modulation of IL-6 production in LPS-stimulated mouse J774.A1 cells at 1 uM incubated for 24 hrs by ELISA; format: functional, cell-based
Method in brief: (§2)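 Murine J774A.1 macrophages were stimulated with LPS and exposed to test compounds. IL-6 and PGE2 released were measured in pg/mL. Mean ± SD.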

J774.A1 [8] = assay: Modulation of PGE2 production in LPS-stimulated mouse J774.A1 cells at 1 uM incubated for 24 hrs by ELISA; format: functional, cell-based; method in brief: as §2
[9] = molecular target: T2, Polyunsaturated fatty acid 5-lipoxygenase (Homo sapiens) (UniProt P09917); assay: Inhibition of human recombinant 5-LO expressed in Escherichia coli BL21 using arachidonic acid as substrate assessed as residual activity at 10 uM preincubated for 10 mins followed by substrate addition and measured after 10 mins by RP-HPLC analysis relative to control; details: time 20.0 min
T2 sequence (whole entry): T1 sequence (P09917 whole entry)

Mus musculus [10] = assay: as §1, with “in lavage fluid” for “in peritoneal cavity”, “at 1 to 10” for “at 3”; format: functional, organism-based; details: dose 1-10 mg/kg, time 4-24 hrs
Method in brief: (§3)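 Mice got zymosan 500 mg/kg i.p.; test compound was injected i.p. 30 min later. PBS-only controls were included, along with a dexamethasone (3 mg/kg) reference group. Peritoneal exudate was collected at 4 and 24 h. Total cells were counted, and IL-1β, IL-6, PGE2 and IL-10 were measured in exudate, normalized to exudate levels. Mean ± SD.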

Mus musculus [11] = assay: Anti-inflammatory activity against CD-1 mouse model of zymosan-induced peritonitis assessed as reduction in IL-1beta level at 10 mg/kg, ip pretreated with zymosan for 30 mins followed by compound addition and measured after 4 to 24 hrs by ELISA; format: functional, organism-based; details: time 4-24 hrs; method in brief: as §3
Mus musculus [12] = assay: Anti-inflammatory activity against CD-1 mouse model of zymosan-induced peritonitis assessed as reduction in IL-6 level at 10 mg/kg, ip pretreated with zymosan for 30 mins followed by compound addition and measured after 4 to 24 hrs by ELISA; format: functional, organism-based; details: time 4-24 hrs; method in brief: as §3
Mus musculus [13] = assay: Anti-inflammatory activity against CD-1 mouse model of zymosan-induced peritonitis assessed as reduction in PGE2 level at 10 mg/kg, ip pretreated with zymosan for 30 mins followed by compound addition and measured after 4 to 24 hrs by ELISA; format: functional, organism-based; details: time 4-24 hrs; method in brief: as §3
Mus musculus [14] = assay: Anti-inflammatory activity against CD-1 mouse model of zymosan-induced peritonitis assessed as reduction in IL-10 level at 10 mg/kg, ip pretreated with zymosan for 30 mins followed by compound addition and measured after 24 hrs by ELISA; format: functional, organism-based; method in brief: as §3

| Structure (SMILES) | IC50 [1] | Activity [9] | 5-LO product formation inhibition (active/inactive) (Macrophage) | inhibition (A549) | Activity (J774.A1 [7]) | Activity (J774.A1 [8]) | other results |
| --- | --- | --- | --- | --- | --- | --- | --- |
| Cc1cc(C(=O)Nc2nnc(-c3ccc(-c4cccc(O)c4)cc3)s2)cc(Cl)n1 | – | – | inactive | – | – | – | – |
| C[C@@H]1C[C@H]2[C@@H]3CCC4=CC(=O)C=C[C@]4(C)[C@@]3(F)[C@@H](O)C[C@]2(C)[C@@]1(O)C(=O)CO | – | – | – | – | – | – | Activity (Mus musculus [2]): Active; Activity (Mus musculus [3]): Active; Activity (Mus musculus [4]): Active; Activity (Mus musculus [5]): Active; Activity (Mus musculus [6]): Active |

Further lines, with some results ahead:

| IC50 [1] | Activity [9] | Structure (SMILES) | 5-LO product formation inhibition (active/inactive) (Macrophage) | inhibition (A549) | Activity (J774.A1 [7]) | Activity (J774.A1 [8]) | other results |
| --- | --- | --- | --- | --- | --- | --- | --- |
| 42.8 µM | – | Cc1cc(C(=O)Nc2nnc(-c3ccc(-c4ccccc4N)cc3)s2)cc(Cl)n1 | Active | Dose-Dependent Effect | – | – | – |
| 24.3 µM | – | Nc1ccccc1-c1ccc(-c2nnc(NC(=O)c3ccccc3Br)s2)cc1 | Active | Dose-Dependent Effect | inactive | Active | – |
| – | 125% | O=C(Nc1nnc(-c2ccc(-c3cccc(O)c3)cc2)s1)c1ccccc1Br | Active | – | Active | Active | Activity (Mus musculus [10]): Active; Activity (Mus musculus [11]): Active; Activity (Mus musculus [12]): Active; Activity (Mus musculus [13]): Active; Activity (Mus musculus [14]): Active |
| – | 75.9% | Nc1ccccc1-c1ccc(-c2nnc(NC(=O)c3c(Cl)ccnc3Cl)s2)cc1 | Active | Dose-Dependent Effect | – | – | – |
